{"source": "paper PMC6072216", "about": "(MedChemComm, 2017)", "key": {"[1]": {"test_system": "MDA-MB-231 breast cancer cells", "experiment": "MTS cell proliferation/viability assay, MDA-MB-231", "type": "cell-based, Human", "conditions": "for antiproliferative activity (in words): MDA-MB-231, 50 μM, 48 hours, MTS", "procedure,_shortened": "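MDA-MB-231 cells cultured in DMEM with 10% FBS and 1% penicillin/streptomycin at 37 °C, 5% CO2; seeded at 7 × 10^3 per well. Serum removed after 24 h, then test compound at 1–50 μM in DMSO (max 0.1%) for 48 h, with a solvent-only control. MTS reagent 4 h at 37 °C, OD 550 nm. Blank-subtracted values normalised to DMSO (100%); triplicates; IC50 by nonlinear regression.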"}, "[2]": {"test_system": "MCF-7 breast cancer cells", "experiment": "MTS cell proliferation assay, MCF-7", "type": "cell-based, human", "conditions": "MCF-7, highest concentration tested 50 μM, 48 h", "procedure,_shortened": "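MCF-7 cells seeded at 7 × 10^3 per well; serum withdrawn after 24 h, then exposed 48 h to test compound at 10–50 μM in DMSO (max 0.1%), with a solvent-only control. MTS reagent added; absorbance read at 550 nm after 4 h at 37 °C. Blank-subtracted values normalised to DMSO control (100%); triplicates.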"}, "MDA-MB-231 cells": {"test_system": "MDA-MB-231 cells", "experiment": "Annexin V-FITC/PI apoptosis assay by flow cytometry", "type": "cell-based, Human", "conditions": "48 hours", "procedure,_shortened": "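MDA-MB-231 cells seeded at 1 × 10^5 per well in 6-well plates; 24 h after serum removal, exposed to test compound (20–40 μM) for 48 h against a 0.1% DMSO control. Trypsinised, washed in cold PBS, stained with Annexin V-FITC and PI (50 μg mL–1) in binding buffer for 20 min in the dark at 0 °C. Flow cytometry gated viable, early-apoptotic, late-apoptotic and necrotic fractions. 3 independent experiments; one-way ANOVA with Fisher's PLSD.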"}, "VERO cells": {"test_system": "VERO cells", "experiment": "Cytotoxicity against GFP-expressing VERO cells", "type": "cell-based, African Green Monkey", "conditions": "50 μg mL^–1 (158 μM for 2c, 139 μM for 3), 4 days"}, "[3]": {"test_system": "leukaemia, colon, renal and melanoma cancer cell lines", "experiment": "NCI anti-cancer screen, summary over cell line groups", "type": "cell-based", "conditions": "read-out: IC50 values"}}, "data": [{"smiles": "C[C@]1(NC(=O)CCl)C2CC[C@@]3(C)N=C(CCl)C1CC3C2", "note": "(stereo partly drawn) [Compound 2c, Exo-11-chloroacetamido-4,endo-11-dimethyl-2-chloromethyl-3-azatricyclo[5.3.1.0^4,9]undec-2-ene]", "values": [{"measurement": "MDA-MB-231 cell viability", "setting": "[1]; at 20 μM", "result": "90 % of control"}, {"measurement": "antiproliferative activity (in words)", "setting": "[2]", "result": "no antiproliferative activities"}, {"measurement": "increase of population of cells in early apoptosis", "setting": "MDA-MB-231 cells; 20 μM", "result": 21, "unit": "%"}, {"measurement": "increase of population of cells in early apoptosis", "setting": "MDA-MB-231 cells; 40 μM", "result": 31, "unit": "%"}, {"measurement": "reduction of VERO cell viability", "setting": "VERO cells", "result": "84 % of control"}]}, {"smiles": "COC(=O)/C=C1\\C(=O)C=C2C3CC4CC(CCC4(C)N21)C3(C)NC(C)=O", "note": "(stereo not shown) [Compound 3]", "values": [{"measurement": "reduction of VERO cell viability", "setting": "VERO cells", "result": "77 % of control"}, {"measurement": "IC50", "setting": "[3]", "result": "< 10", "unit": "µM"}]}, {"smiles": "CC(=O)N[C@@]1(C)C2CC[C@@]3(C)N[C@@H](CCl)C1CC3C2", "note": "(stereo partly drawn) [Compound 9, Exo-11-acetamido-4,endo-11-dimethyl-2-chloromethyl-3-azatricyclo[5.3.1.0^4,9]undecane]", "values": [{"measurement": "antiproliferative activity (in words)", "setting": "[1]", "result": "lack of activity"}]}, {"smiles": "COC(=O)C[C@H]1C(=O)C=C2C3CC4CC(CC[C@@]4(C)N21)[C@]3(C)NC(C)=O", "note": "(stereo partly drawn) [Compound 10, Methyl(E)-[exo-11-acetylamino-9α,endo-11-dimethyl-2-oxo-1,2,4,5,5α,6,7,8,9,9α-decahydro-4,7-methanopyrrolo[1,2-a]-quinolin-1-ylidane]ethanoate]", "values": [{"measurement": "antiproliferative activity (in words)", "setting": "[1]", "result": "lack of activity"}]}, {"smiles": "CC(=O)N[C@@]1(C)C2CC[C@@]3(C)N=C(CCl)C1CC3C2", "note": "(stereo partly drawn) [Compound 8, Exo-11-acetamido-4,endo-11-dimethyl-2-chloromethyl-3-azatricyclo[5.3.1.0^4,9]undec-2-ene]", "values": [{"measurement": "antiproliferative activity (in words)", "setting": "[1]", "result": "lack of activity"}]}]}
